# PP1 inh – counter-screen for PP5 inhibitors: inhibitors of human PP1-alpha | P62136 | purified PP1alpha, OMFP fluorescence | inhibition, % at 6.7 µM | 320,000 tested, 0.9% active | AID 2235;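 active means inhibition above the mean inhibition of all tested compounds plus 3 SD, computed separately for each screening campaign, cut at about 15% in these data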
# PP5 inh – PP5 (human) phosphatase inhibition | P53041 | purified PP5c, OMFP substrate fluorescence | inhibition, % at 6.7 µM | 320,000 tested, 0.18% active | AID 1987;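 active means inhibition above the campaign's mean inhibition across all tested compounds plus 3 SD, cut at about 9.5% in these data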;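 further: 0% = DMSO only and 100% = 100 µM cantharidin control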
# UCH37 DUB inh – inhibitors of human deubiquitinating enzyme UCH37; inhibition, % (no concentration beside the values); purified proteasome/UCH37, Ub-AMC cleavage fluorescence; AID 588478; Q9Y5K5; 330,000 tested, 0.33% active;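 active means mean inhibition over replicate wells above about 20%, limit read from the data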;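 further: 0% = compound-free wells with enzyme and 100% = wells lacking proteasome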
#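 Test system – human UCH37 enzyme supplied as purified proteasome complex · Incubation – 30 min preincubation with enzyme, 25 min cleavage at room temperature · Detection – AMC fluorescence from Ub-AMC cleavage, excitation 355 nm, emission 460 nm · Benchmarks – no-proteasome wells (full inhibition) and compound-free wells (no inhibition)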
# PREPL inhibitor – human PREPL enzyme inhibition; AID 2751; inhibition, % at 5.96 µM; recombinant PREPL, fluorescence polarization activity-based probe; Q4J6C6; 320,000 tested, 0.68% active; in the data active means inhibition above about 43%;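 further: 0% = enzyme with DMSO and 100% = wells lacking enzyme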
# Target sequence (Q4J6C6 whole entry, looked up): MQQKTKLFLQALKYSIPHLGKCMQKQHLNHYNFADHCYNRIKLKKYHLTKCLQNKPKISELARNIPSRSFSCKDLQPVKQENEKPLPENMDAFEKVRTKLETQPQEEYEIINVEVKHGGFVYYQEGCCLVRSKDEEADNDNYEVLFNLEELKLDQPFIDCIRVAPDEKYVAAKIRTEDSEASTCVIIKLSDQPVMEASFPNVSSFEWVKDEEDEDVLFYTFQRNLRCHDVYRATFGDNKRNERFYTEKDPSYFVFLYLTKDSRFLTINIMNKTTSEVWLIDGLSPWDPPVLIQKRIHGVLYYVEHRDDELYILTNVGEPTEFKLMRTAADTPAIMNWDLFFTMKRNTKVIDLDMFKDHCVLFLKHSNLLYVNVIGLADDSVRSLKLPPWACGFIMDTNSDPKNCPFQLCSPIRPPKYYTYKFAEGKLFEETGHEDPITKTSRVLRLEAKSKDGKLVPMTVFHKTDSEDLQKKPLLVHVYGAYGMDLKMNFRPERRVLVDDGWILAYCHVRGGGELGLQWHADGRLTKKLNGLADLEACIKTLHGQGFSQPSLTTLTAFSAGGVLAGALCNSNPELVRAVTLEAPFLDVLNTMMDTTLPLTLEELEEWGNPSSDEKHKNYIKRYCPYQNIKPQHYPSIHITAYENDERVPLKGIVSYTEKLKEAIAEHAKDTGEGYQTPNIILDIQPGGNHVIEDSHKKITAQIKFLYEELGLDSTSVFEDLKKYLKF
# Fh CTSL1 inh – blocks F. hepatica cathepsin L1 in PFM18AAP counter-screen; AID 1906; inhibition, % at 5.96 µM; 300,000 tested, 0.49% active; recombinant F. hepatica cathepsin L1, Z-Leu-Arg-MCA fluorescence;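 active means inhibition above the mean of all tested compounds plus 3 SD, set per screening campaign, cut at about 17% in these data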;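 further: 0% = plate median of test compound wells and 100% = 1 µM Z-Phe-Ala-diazomethylketone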
# UBC13 polyUb – human UBC13 polyubiquitination inhibition. P61088. UBC13 polyubiquitin chain formation, TR-FRET. inhibition, % at 20 µM. 330,000 tested, 0.47% active. AID 485273; in the data active means inhibition above about 45%, passing the limit was not always enough
# * hit, by the source's call; . = no result shown. In the library only some 2.3% were active in any assay of this set; here they are far more common.
SMILES,PP1 inh,PP5 inh,UCH37 DUB inh,PREPL inhibitor,Fh CTSL1 inh,UBC13 polyUb
Cc1nc(SCc2ccc(O)c([N+](=O)[O-])c2)c([N+](=O)[O-])[nH]1,3,-1,20*,11,5,-18
COCc1c(C(=O)NN=Cc2ccc(C)o2)nnn1-c1nonc1N,.,.,13,.,.,.
COc1ccc(-c2csc(/C(C#N)=C\c3ccc(OC)c([N+](=O)[O-])c3)n2)cc1,-4,-2,-7,-4,0,9
CC(C)(C)NC(=O)NC(=O)COC(=O)COc1ccc2c(c1)CCC2,-1,6,20*,-7,-7,1
CN(C[C@H](Cc1ccccc1)N(C[C@H](c1ccccc1)N(CCc1ccccc1)N=O)N=O)N=O,-1,-1,4,-4,2,-5
C/C(CC1CC(COCCC(C)C)OC1=O)=N\NC(N)=S (stereo not given),1,3,.,18,21*,-3
NC(=O)C1CCN(C2=C(NS(=O)(=O)c3ccc(Br)cc3)C(=O)c3ccccc3C2=O)CC1,2,3,21*,18,-2,-118
CC(C)N1CCc2c(sc(N)c2C#N)C1,1,-1,-30,50*,-1,-14
NC(=S)NN=Cc1ccc(OC(=O)c2cccnc2)cc1,.,.,4,.,.,.
O=C(NCCC1=CCCCC1)c1c(O)nc2ccccn2c1=O,15*,2,-15,3,-2,-4
Oc1oc(-c2ccccc2)nc1C=Nc1cccc2ccccc12,-3,-2,-13,40,0,-3
CCOC(=O)Cc1csc(N/N=C\c2ccc(N(C)C)cc2)n1,3,-2,.,25,19*,-6
CN(C)c1nc(NCc2ccccc2)nc(NN=Cc2cccc(Br)c2)n1,.,.,-1,.,.,.
COc1ccc(C=NNC(=O)CNC(=O)C2COc3ccccc3O2)cc1OC (stereo not given),.,.,2,.,.,.
COc1cc(C(=O)O)ccc1O,-1,2,1,-8,-4,0
CC(C)c1nc2c(s1)CCc1onc(-c3ccc(Cl)cc3)c1-2,3,0,24*,9,0,12
CN(C)C=Nc1nc(-c2ccc3c(c2)OCO3)cs1,.,.,26*,.,.,.
CC(C)c1onc(C(=O)NCc2ccccc2)c1[N+](=O)[O-],-4,-2,-2,5,18*,-12
CCc1ccc2c(c1)C(=O)c1ccccc1C2=O,-3,1,0,16,-4,36
CC(CC(=O)Nc1cc(C)cc(C)c1)=NNC(=O)c1ccccn1,.,.,0,.,.,.
O=C(CN1c2ccccc2Sc2ccccc21)NNC(=S)Nc1ccc(Cl)cc1Cl,20*,-1,.,22,2,-8
O=C1N=C(N2CCN(c3ccccc3)CC2)S/C1=C\c1cn[nH]c1-c1ccccc1,2,4,-1,13,6,8
O=C(O)COc1ccc(Br)cc1C=NO,.,.,2,.,.,.
O=C1C=C(Nc2cccc3cccnc23)c2ccccc2C1=O,0,2,.,25,20*,-23
CCOC(=O)CNC(=O)CSc1nc(C)cc(C)c1C#N,4,3,5,7,-3,6
SMILES,PP1 inh,PP5 inh,UCH37 DUB inh,PREPL inhibitor,Fh CTSL1 inh,UBC13 polyUb
CCN1CCN(C2=C(NS(=O)(=O)c3ccccc3)C(=O)c3ccccc3C2=O)CC1,1,4,12,7,9,-117
Cc1ccc(CC2S/C(=N/N=Cc3ccco3)NC2=O)cc1 (stereo not given),.,.,5,.,.,.
CCOC(=O)CC(=O)CSc1nnc2sc3ccccc3n12,-2,-2,4,3,41*,5
COc1cccc(C=NNC(=O)c2ccc(C)nc2)c1,.,.,4,.,.,.
COC(CN(C(=O)CCl)C(C(=O)NC1CCCCC1)c1ccccc1C)OC (stereo not given),1,0,-17,-2,20*,7
Cc1ccc(NC2=CC(=NS(=O)(=O)c3cccs3)c3ccccc3C2=O)cc1,.,.,22*,.,.,.
Cc1ccn2c(NC3CCCCC3)c(-c3cccc(-c4cccc(Cl)c4)c3)nc2c1,17*,3,.,11,3,16
CCOc1ccccc1NC(=O)c1oc2ccccc2c1NC(=O)C1CC1,-4,3,-158,-4,-1,25
O=C(c1ccccc1)C1C(=O)c2ccccc2C1=O,-3,1,31*,2,-1,-30
COc1cc2c(cc1OC)C(c1cc(Br)ccc1F)N(C(=O)CCl)CC2 (stereo not given),5,4,.,-4,89*,8
Oc1oc(-c2ccc(Br)cc2)nc1/C=N/c1ccccn1,-3,1,.,5,23*,0
COC(=O)C1=C(C(=O)OC)[C@@H]2N(C)c3ccc(OC)cc3[C@@]23C[C@@H](C(=O)OC)N(C(=O)c2cccs2)C3=N1,-4,-1,42*,-2,-2,-8
COC(=O)C(C(C)=O)C1=CC(=NS(=O)(=O)c2ccc(C)cc2)c2ccccc2C1=O (stereo not given),.,.,0,.,.,.
CCOc1cc(NC(=O)CCl)c(OCC)cc1NC(=O)CCl,-4,1,2,1,88*,0
Cc1ccc(CNC(=O)CSc2nc(C)cc(C)c2C#N)cc1,2,3,5,-5,17*,12
O=C(CNC(=O)c1ccc([N+](=O)[O-])cc1)N/N=C\c1ccc(OC(=O)c2ccccc2)cc1,16*,-1,.,6,2,-11
O=C(N1CCc2[nH]c3ccccc3c2C1)C(F)(F)F,1,7,-46,12,106*,7
COc1ccc(C(C[N+](=O)[O-])c2c(C)cc3ccccn23)cc1 (stereo not given),14,3,3,24,-1,-16
S=c1[nH]nc(-c2cc(-c3ccccc3)n[nH]2)n1N=Cc1ccc(Cl)c(Cl)c1,.,.,3,.,.,.
CCOC(=O)C(C(=O)OCC)N(C#N)c1nc(N(C)C)nc(N(C)C)n1,-3,-4,3,4,65*,7
COc1ccc(NC(C)C(=O)NN=Cc2c(O)ccc3ccccc23)cc1 (stereo not given),.,.,1,.,.,.
COc1ccc(Br)cc1C=Nn1c(C)nc2ccccc2c1=O,.,.,2,.,.,.
CCn1c(/C=C/N(C)c2ccccc2)[n+](CC)c2ccc(Cl)cc21,-1,0,23*,31,1,-3
O=C(CNC(=O)c1ccco1)OC(C(=O)c1ccccc1)c1ccccc1 (stereo not given),0,2,3,-8,19*,1
CCc1ccc2[nH]c3nc(NN=Cc4ccc(O)cc4O)nnc3c2c1,.,.,2,.,.,.
SMILES,PP1 inh,PP5 inh,UCH37 DUB inh,PREPL inhibitor,Fh CTSL1 inh,UBC13 polyUb
Cc1ccc(-c2cc(NC(=O)CCl)n(-c3ccccc3)n2)cc1,0,2,5,-4,75*,4
COc1cccc(OCCn2cc(C=NNC(=O)c3ccncc3)c3ccccc32)c1,.,.,7,.,.,.
CCC(=O)N1CCN(c2ccc(NC(=O)c3cc4ccccc4o3)cc2Cl)CC1,2,5,0,43,5,7
CCOC(=O)/C(=C/c1ccc(OC(=O)c2ccccc2)cc1)C(C)=O,0,2,4,16,-1,-4
CCCCC(CC)C(=O)Nc1cc(C(=O)NCc2ccc(C)cc2)ccc1N1CCC2(CC1)CC(c1cccc(Br)c1)=NO2 (stereo not given),2,3,6,4,-5,-15
CCCCNc1c(-c2ccc(-c3ccc(C(C)=O)cc3)c(OC)c2)nc2cnccn12,17*,5,-55,21,5,3
COc1ccc2ccccc2c1C=NNC(=O)c1ccc([N+](=O)[O-])cc1,.,.,5,.,.,.

# High-throughput results from PubChem.
